Here are results for 10 compounds from ChEMBL document CHEMBL4266007, “Synthesis and Biological Evaluation of an Indazole-Based Selective Protein Arginine Deiminase 4 (PAD4) Inhibitor” (ACS Med Chem Lett, 2018).

Each structure is given as a SMILES string. Activity calls are given as the source filed them. No cut-off for these calls is given here.

The species named for assay [1] is Homo sapiens. Kind of assay: Ratio of Kinact/Ki for PAD4 (unknown origin) to Kinact/Ki for PAD3 (unknown origin).
Assay [2] concerns the target T1, Protein-arginine deiminase type-4 (Homo sapiens, UniProt Q9UM07). Kind of assay: Inhibition of PAD4 in human HL60 cells assessed as reduction in A23187-induced citrullinated H4 level at 5 to 10 uM preincubated for 15 mins followed by A23187 addition measured after 15 mins by Western blot analysis. The assay is classed as cell-based. The essentials: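 HL-60 cells differentiated into mature granulocytes, which express PAD4, then stimulated with a calcium ionophore to trigger histone H4 citrullination. Cell lysates were analysed by Western blot using an anti-citrulline histone H4 antibody.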
(In general: Immunoblotting shows a protein as a band on a membrane.)

The species named for assay [3] is Homo sapiens. The experiment in a line: Ratio of Kinact/Ki for PAD4 (unknown origin) to Kinact/Ki for PAD2 (unknown origin).
The species named for assay [4] is Homo sapiens. The experiment in a line: Ratio of Kinact/Ki for PAD4 (unknown origin) to Kinact/Ki for PAD1 (unknown origin).
For assay [5], the target named is T1, Protein-arginine deiminase type-4. Kind of assay: Inhibition of PAD4 (unknown origin) preincubated for 15 mins followed by BAEE addition measured after 15 mins by spectrophotometric method.
Assay [6] is filed under the species Homo sapiens. The experiment in a line: Ratio of Kinact/Ki for PAD2 (unknown origin) to Kinact/Ki for PAD4 (unknown origin).
The species entered for assay [7] is Homo sapiens. Kind of assay: Ratio of Kinact/Ki for PAD2 (unknown origin) to Kinact/Ki for PAD1 (unknown origin).
The species named for assay [8] is Homo sapiens. Kind of assay: Ratio of Kinact/Ki for PAD2 (unknown origin) to Kinact/Ki for PAD3 (unknown origin).
The species named for assay [9] is Homo sapiens. The experiment in a line: Ratio of Kinact/Ki for PAD1 (unknown origin) to Kinact/Ki for PAD2 (unknown origin).
Assay [10] is filed under the species Homo sapiens. Kind of assay: Ratio of Kinact/Ki for PAD1 (unknown origin) to Kinact/Ki for PAD3 (unknown origin).
For assay [11], the species on record is Homo sapiens. Kind of assay: Ratio of Kinact/Ki for PAD1 (unknown origin) to Kinact/Ki for PAD4 (unknown origin).
The species entered for assay [12] is Homo sapiens. Kind of assay: Ratio of Kinact/Ki for PAD3 (unknown origin) to Kinact/Ki for PAD1 (unknown origin).
For assay [13], the species on record is Homo sapiens. Kind of assay: Ratio of Kinact/Ki for PAD3 (unknown origin) to Kinact/Ki for PAD4 (unknown origin).
For assay [14], the species on record is Homo sapiens. Kind of assay: Ratio of Kinact/Ki for PAD3 (unknown origin) to Kinact/Ki for PAD2 (unknown origin).

T1 sequence (Q9UM07 whole entry): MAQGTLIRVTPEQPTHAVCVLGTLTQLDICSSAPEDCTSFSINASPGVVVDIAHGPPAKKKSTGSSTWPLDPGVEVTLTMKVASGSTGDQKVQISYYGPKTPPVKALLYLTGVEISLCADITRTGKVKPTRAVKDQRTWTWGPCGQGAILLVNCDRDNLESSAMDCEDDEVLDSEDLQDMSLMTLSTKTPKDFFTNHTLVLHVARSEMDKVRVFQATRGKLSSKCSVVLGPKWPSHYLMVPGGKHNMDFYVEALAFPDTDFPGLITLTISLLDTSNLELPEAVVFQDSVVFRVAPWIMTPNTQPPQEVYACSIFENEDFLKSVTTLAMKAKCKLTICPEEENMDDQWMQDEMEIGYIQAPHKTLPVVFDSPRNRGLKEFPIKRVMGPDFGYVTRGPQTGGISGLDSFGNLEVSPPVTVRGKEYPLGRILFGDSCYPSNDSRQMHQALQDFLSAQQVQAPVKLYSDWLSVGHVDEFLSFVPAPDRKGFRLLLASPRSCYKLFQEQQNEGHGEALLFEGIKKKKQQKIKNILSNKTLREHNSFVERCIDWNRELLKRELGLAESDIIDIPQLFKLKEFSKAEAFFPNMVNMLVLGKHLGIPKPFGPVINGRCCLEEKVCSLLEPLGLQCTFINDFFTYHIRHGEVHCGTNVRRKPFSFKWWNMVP

As to `N=C(CCl)NCCCc1nn(CC2CCCC2)c2cc(Cl)ccc12`, in the assay filed under Homo sapiens [1], the Ratio came to 2.

For `N=C(CCl)NCCC[C@H](NC(=O)c1ccccc1)C(N)=O`, the inhibition entry in assay [2] was “Active”.

As for `N=C(CCl)NCCCc1nn(CC2CCCC2)c2cc(Cl)cc(Cl)c12`, the Ratio is 7.5 in the assay filed under Homo sapiens [1], 72 in the assay listed under Homo sapiens [3] and 3300 in the assay listed under Homo sapiens [4].

Turning to `N=C(CCl)NCCCc1nn(CC2CCCC2)c2ccc(Cl)cc12`, in the assay filed under Homo sapiens [1], the Ratio came to 1.6.

On to `Cn1cc(CCCNC(=N)CCl)c2ccccc21`, for which the IC50 in assay [5] turned out to be 190 µM.

As for `CCN1Cc2ccc(C(=O)N[C@@H](CCCNC(=N)CF)c3nc4c(OC)cccc4n3C)cc2C1=O`, the Ratio in the assay listed under Homo sapiens [6], in the assay filed under Homo sapiens [7] and in the assay listed under Homo sapiens [8] was more than 5 each time.

In the case of `N=C(CCl)NCCCc1nn(CC2CCCC2)c2cccc(Cl)c12`, the Ratio in the assay filed under Homo sapiens [1] was determined as 1.3.

For the compound `CC(C)(C)n1nnc([C@H](CCCNC(=N)CCl)NC(=O)c2cccc(C(=O)O)c2)n1`, the Ratio in the assay filed under Homo sapiens [9], in the assay filed under Homo sapiens [10] and in the assay filed under Homo sapiens [11] was more than 3 each time.

`N=C(CCl)NCCCc1nn(CC2CCCC2)c2cc(Cl)c(Cl)c(Cl)c12`: the Ratio in the assay listed under Homo sapiens [1] was 11; in the assay filed under Homo sapiens [3] it was 58; in the assay filed under Homo sapiens [4], 2700. Also, in assay [2], the inhibition result is “Active”.

For the compound `N=C(CCl)NCCCC1NC(=O)N(Cc2ccc(-c3ccccc3Cl)cc2)C1=O` (racemic), the Ratio in the assay listed under Homo sapiens [12], in the assay listed under Homo sapiens [13] and in the assay filed under Homo sapiens [14] was more than 10 throughout.

A word on the IC50: it is the concentration needed to halve the response being measured. Read a high IC50 as a need for much substance.
